Reference: ChEMBL document CHEMBL1143782, “Alpha-aminothiazole-gamma-aminobutanoic amides as potent, small molecule CCR2 receptor antagonists” (Bioorg Med Chem Lett, 2007)

Key:
Format in all cases: cell-based
[1] = target: T1, C-C chemokine receptor type 2 (Homo sapiens, UniProt P41597); experiment: Displacement of [125I]MCP1 from human CCR2 expressed in monocytes
Outline: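 Human CCR2 binding was read as inhibition of 125I-MCP-1 binding to monocyte cells stably transfected with CCR2. The assay was run in the presence of 0.5% BSA, using membranes of these cells.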
Target sequence in this assay (P41597 whole entry): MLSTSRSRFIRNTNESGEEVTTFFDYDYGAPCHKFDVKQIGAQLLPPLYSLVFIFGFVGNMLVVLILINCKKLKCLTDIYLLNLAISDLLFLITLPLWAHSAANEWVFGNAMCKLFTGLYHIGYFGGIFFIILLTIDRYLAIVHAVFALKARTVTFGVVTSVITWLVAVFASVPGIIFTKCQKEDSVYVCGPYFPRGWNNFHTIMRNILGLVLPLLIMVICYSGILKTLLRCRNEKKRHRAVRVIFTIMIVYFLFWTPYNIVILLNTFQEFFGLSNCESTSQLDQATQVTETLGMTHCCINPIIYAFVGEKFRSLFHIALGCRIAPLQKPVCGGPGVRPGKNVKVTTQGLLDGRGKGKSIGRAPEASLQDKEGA

[2] = target: C-C chemokine receptor type 2 (Mus musculus, UniProt P51683); experiment: Displacement of [125I]MCP1 from mouse CCR2 expressed in monocytes
[3] = target: T1, C-C chemokine receptor type 2; experiment: Displacement of [125I]MCP-1 from human CCR2 expressed in monocytes 1 uM
Target sequence in this assay (P41597 whole entry, looked up): as the sequence (P41597 whole entry) above

Chain of C-C chemokine receptor type 2 (Mus musculus, UniProt P51683) (P51683 whole entry): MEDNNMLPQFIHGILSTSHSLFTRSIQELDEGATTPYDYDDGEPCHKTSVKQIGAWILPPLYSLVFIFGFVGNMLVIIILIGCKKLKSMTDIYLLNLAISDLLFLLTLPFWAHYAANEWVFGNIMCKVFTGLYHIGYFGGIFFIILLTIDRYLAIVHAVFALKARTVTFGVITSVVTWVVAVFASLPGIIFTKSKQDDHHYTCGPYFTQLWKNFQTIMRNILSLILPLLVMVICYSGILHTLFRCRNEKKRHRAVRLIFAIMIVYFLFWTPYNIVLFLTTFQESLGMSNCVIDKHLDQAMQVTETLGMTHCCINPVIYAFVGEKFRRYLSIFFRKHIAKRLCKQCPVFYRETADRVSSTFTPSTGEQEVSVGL

| Structure (SMILES) | IC50 [1] [nM] | IC50 [2] [nM] | inhibition [3] [%] |
| --- | --- | --- | --- |
| Cc1ccccc1N1CCN(CCC(C(=O)NCc2cc(C(F)(F)F)cc(C(F)(F)F)c2)c2csc(N)n2)CC1 (centres undefined) | 183 |  |  |
| CCC(=O)Nc1nc(C(CCN2CCC(c3ccccc3)CC2)C(=O)NCc2cc(C(F)(F)F)cc(C(F)(F)F)c2)cs1 (centres undefined) | 3.5 |  |  |
| C[C@H]1CN(CCC(C(=O)NCc2cc(C(F)(F)F)cc(C(F)(F)F)c2)c2csc(N)n2)CCC12C=Cc1ccccc12 (some centres undefined) | 1.3 |  |  |
| Nc1nc(C(CCN2CCC(c3ccccc3)CC2)C(=O)NCc2cc(C(F)(F)F)cc(C(F)(F)F)c2)cs1 (centres undefined) | 20 |  |  |
| CC(=O)Nc1nc(C(CCN2CCC(n3cnc4ccccc43)CC2)C(=O)NCc2cc(C(F)(F)F)cc(C(F)(F)F)c2)cs1 (centres undefined) | 3 |  |  |
| COC(=O)Nc1nc(C(CCN2CCC(c3ccccc3)CC2)C(=O)NCc2cc(C(F)(F)F)cc(C(F)(F)F)c2)cs1 (centres undefined) | 2.6 |  |  |
| O=C(Nc1nc(C(CCN2CCC(c3ccccc3)CC2)C(=O)NCc2cc(C(F)(F)F)cc(C(F)(F)F)c2)cs1)c1ccccc1 (centres undefined) | 16 |  |  |
| CNC(=O)Nc1nc([C@H](CCN2CCC(c3ccccc3)CC2)C(=O)NCc2cc(C(F)(F)F)cc(C(F)(F)F)c2)cs1 | 0.43 |  |  |
| O=C(NCc1cc(C(F)(F)F)cc(C(F)(F)F)c1)[C@H](CCN1CCC(c2ccccc2)CC1)c1cscn1 | 229 |  |  |
| C[C@H]1CN(CCC(C(=O)NCc2cc(C(F)(F)F)cc(C(F)(F)F)c2)c2csc(NC(=O)c3cccnc3)n2)CC[C@]12C=Cc1ccccc12 (some centres undefined) | 14 | 186 |  |
| C[C@H]1CN(CCC(C(=O)NCc2cc(C(F)(F)F)cc(C(F)(F)F)c2)c2csc(NC(=O)Cc3ccccc3)n2)CC[C@]12C=Cc1ccccc12 (some centres undefined) | 19 | 165 |  |
| COC(=O)Nc1nc([C@@H](CCN2CCC(c3ccccc3)CC2)C(=O)NCc2cc(C(F)(F)F)cc(C(F)(F)F)c2)cs1 |  |  | 85 |
| O=CNc1nc(C(CCN2CCC(c3ccccc3)CC2)C(=O)NCc2cc(C(F)(F)F)cc(C(F)(F)F)c2)cs1 (centres undefined) | 4 |  |  |
| CC(C(=O)Nc1nc(C(CCN2CC[C@]3(C=Cc4ccccc43)[C@@H](C)C2)C(=O)NCc2cc(C(F)(F)F)cc(C(F)(F)F)c2)cs1)c1ccccc1 (some centres undefined) | 74 | 517 |  |
| Nc1nc(C(CCN2CCC(c3ccc(F)cc3)CC2)C(=O)NCc2cc(C(F)(F)F)cc(C(F)(F)F)c2)cs1 (centres undefined) | 9.1 |  |  |
| CNC(=O)Nc1nc(C(CCN2CCC(c3ccccc3)CC2)C(=O)NCc2cc(C(F)(F)F)cc(C(F)(F)F)c2)cs1 (centres undefined) | 3 |  |  |
| CNC(=O)Nc1nc([C@H](CCN2CCC3(C=Cc4ccccc43)CC2)C(=O)NCc2cc(C(F)(F)F)cc(C(F)(F)F)c2)cs1 | 0.8 |  |  |
| CC(=O)Nc1nc([C@@H](CCN2CCC(c3ccccc3)CC2)C(=O)NCc2cc(C(F)(F)F)cc(C(F)(F)F)c2)cs1 | 42 |  |  |
| CC(=O)Nc1nc([C@@H](CCN2CCC3(C=Cc4ccccc43)CC2)C(=O)NCc2cc(C(F)(F)F)cc(C(F)(F)F)c2)cs1 | 6.5 |  |  |
| Nc1nc(C(CCN2CCC(n3cnc4ccccc43)CC2)C(=O)NCc2cc(C(F)(F)F)cc(C(F)(F)F)c2)cs1 (centres undefined) | 28.6 |  |  |
| CC(=O)Nc1nc(C(CCN2CCC3(C=Cc4ccccc43)[C@@H](C)C2)C(=O)NCc2cc(C(F)(F)F)cc(C(F)(F)F)c2)cs1 (some centres undefined) | 3 |  |  |
| C[C@H]1CN(CCC(C(=O)NCc2cc(C(F)(F)F)cc(C(F)(F)F)c2)c2csc(NC(=O)Cc3cccs3)n2)CC[C@]12C=Cc1ccccc12 (some centres undefined) | 23 | 81 |  |
| CC(=O)Nc1nc(C(CCN2CCC(c3ccc(F)cc3)CC2)C(=O)NCc2cc(C(F)(F)F)cc(C(F)(F)F)c2)cs1 (centres undefined) | 1.8 |  |  |
| C[C@H]1CN(CCC(C(=O)NCc2cc(C(F)(F)F)cc(C(F)(F)F)c2)c2csc(NC(=O)Cc3ccccn3)n2)CC[C@]12C=Cc1ccccc12 (some centres undefined) | 13 | 79 |  |
